Calls of active or inactive are those of the source. The calls are words filed in the database; no cut-off is given here.
Columns and labels:
[1] = Cytotoxicity against rat HSC-T6 cell after 24 hrs by MTT assay; type: cell-based; details: for IC50: Rattus norvegicus, HSC-T6, 24 h
HepG2 [2] = experiment: Hepatoprotective activity in human HepG2 cells assessed as inhibition of CCl4-induced toxicity at 6.25% IC50 after 24 hrs by MTT assay; type: functional, cell-based
In short: (§1)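 HepG2 cells grown 10 days in EMEM with 10% FBS, then seeded 24 h at 30,000 cells/ml in 2% FBS. Test agent added together with CCl4 (4.5 x 10^-3 M) for 24 h. Silybin was tested at 1–200 uM. Cucurbitacins were tested at 0.5 and […] their IC50, then at 0.13 and 0.06. MTT read at 570 nm. % protection calculated against CCl4-only and media-only controls. Three experiments, ≥3 replicates each.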

HepG2 [3] = experiment: Hepatoprotective activity in human HepG2 cells assessed as inhibition of CCl4-induced toxicity at 12.5% IC50 after 24 hrs by MTT assay; type: functional, cell-based; in short: as §1
[4] = Antiproliferative activity against serum-stimulated rat HSC-T6 cells after 24 hrs by MTT assay; type: functional, cell-based; details: HSC-T6, 24 h
HeLa = experiment: Cytotoxicity against human HeLa cells after 24 hrs by MTT assay; type: functional, cell-based
HepG2 [5] = experiment: Hepatoprotective activity in human HepG2 cells assessed as protection against cell damage after 24 hrs by MTT assay; type: functional
HSC-T6 = experiment: Cytotoxicity against rat HSC-T6 cell up to 300 uM after 24 hrs by MTT assay; type: functional, cell-based
In short: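 HSC-T6 rat stellate cells grown 4-5 days in EMEM/10% FBS, then seeded 24 h at 100,000 cells/ml in 2% FBS. Medium replaced with compound in fresh 10% FBS medium, two-fold dilutions across seven wells, for 24 h. Viability by MTT (570 nm) relative to cell-free and untreated controls. Three experiments, ≥3 replicates each.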

HepG2 [6] = experiment: (§2) Cytotoxicity against human HepG2 cells after 24 hrs assessed as inhibition of cell viability by MTT assay; type: cell-based; details: for IC50: Homo sapiens, HepG2, 24 h
HepG2 [7] = experiment: Hepatoprotective activity in human HepG2 cells assessed as inhibition of CCl4-induced toxicity after 24 hrs by MTT assay; type: functional, cell-based; set-up: Activity: scale not given: the % may be the effect or the level left; details: for EC50: Homo sapiens, HepG2, 24 h
HepG2 [8] = experiment: Hepatoprotective activity in human HepG2 cells assessed as inhibition of CCl4-induced toxicity at 100 uM after 24 hrs by MTT assay; type: functional, cell-based; in short: as §1
[9] = Ratio of IC50 to EC50 for antiproliferative activity in rat HSC-T6 cells; type: functional
HepG2 [10] = experiment: Ratio of IC50 to EC50 for hepatoprotective activity in human HepG2 cells; type: functional
[11] = as §2; type: cell-based; details: human, HepG2 cells; read-out: INH
[12] = Antioxidant activity assessed as inhibition of free radical production at 0.58 mM within 6 mins by ABTS+ decolorization assay; type: functional
HepG2 [13] = experiment: Ratio of IC50 for human HepG2 cells to IC50 for human HeLa cells
In short: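 Both lines (HepG2 grown 10 days, HeLa 7 days, in EMEM/10% FBS) seeded 24 h in 2% FBS at 30,000 and 15,000 cells/ml. Five-fold serial dilutions over 5 wells for 24 h. Viability by MTT at 570 nm versus cell-free and untreated controls. IC50 derived from log IC50. Ratio taken of the two IC50 values.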

| SMILES | IC50 [1] [µM] | EC50 [4] [µM] | Activity (HepG2 [5]) [%] | EC50 (HepG2 [7]) [µM] | IC50 (HepG2 [6]) [µM] | Ratio IC50/EC50 [9] | inhibition (INH) (HepG2 [7]) [%] | Ratio IC50/EC50 (HepG2 [10]) | also measured |
| --- | --- | --- | --- | --- | --- | --- | --- | --- | --- |
| CCCOC1=C[C@@H]2C(=CC[C@@H]3[C@@]2(C)C(=O)C[C@]2(C)[C@@H]([C@@](C)(O)C(=O)/C=C/C(C)(C)OC(C)=O)[C@H](O)C[C@@]32C)C(C)(C)C1=O | 2.75 | 0.34 | 40 |  |  |  |  |  | inhibition (HepG2 [2]): inactive; inhibition (HepG2 [3]): inactive; IC50 (HeLa): 1.4 µM |
| COc1cc(C2Oc3cc([C@H]4Oc5cc(O)cc(O)c5C(=O)[C@@H]4O)ccc3OC2CO)ccc1O (some centres not stated) [SILIBININ] |  | 18.8 | 40 | 45 |  |  |  |  | Activity ([1]; rat, hsc-t6, 24 h): Non-toxic; Activity (HSC-T6): Not toxic; Activity (HepG2 [6]; human, hepg2, 24 h): Non-toxic; inhibition (HepG2 [8]): Active |
| CC(C)(O)/C=C/C(=O)[C@](C)(O)[C@H]1[C@H](O)C[C@@]2(C)[C@@H]3CC=C4[C@@H](C=C(O)C(=O)C4(C)C)[C@]3(C)C(=O)C[C@]12C [CUCURBITACIN I] | 3.6 | 0.02 | 40 | 3.16 | 15.8 | 150 | 74 | 5 |  |
| ClC(Cl)(Cl)Cl [CARBON TETRACHLORIDE] |  |  |  |  |  |  |  |  | cytotoxicity at 24 h [11]: 50% |
| Cc1c(C)c2c(c(C)c1O)CCC(C)(C(=O)O)O2 (configuration not stated) |  |  |  |  |  |  |  |  | inhibition [12]: 50% |
| CCOC1=C[C@@H]2C(=CC[C@@H]3[C@@]2(C)C(=O)C[C@]2(C)[C@@H]([C@@](C)(O)C(=O)/C=C/C(C)(C)O)[C@H](O)C[C@@]32C)C(C)(C)C1=O | 3.53 | 0.34 | 40 |  |  |  |  |  | Activity (HepG2 [7]): <50% |
| COC1=C[C@@H]2C(=CC[C@@H]3[C@@]2(C)C(=O)C[C@]2(C)[C@@H]([C@@](C)(O)C(=O)CCC(C)(C)O)[C@H](O)C[C@@]32C)C(C)(C)C1=O | 6.7 | 0.18 | 40 | 5 |  |  | 74 |  |  |
| CC(C)(O)/C=C/C(=O)[C@](C)(O)[C@H]1[C@H](O)C[C@@]2(C)[C@@H]3CC=C4[C@@H](C=C(O[C@@H]5O[C@H](CO)[C@@H](O)[C@H](O)[C@H]5O)C(=O)C4(C)C)[C@]3(C)C(=O)C[C@]12C | 256 | 4.15 | 40 | 195 | 390 | 62 |  | 2 |  |
| CC(C)(O)/C=C/C(=O)[C@](C)(O)[C@H]1[C@H](O)C[C@@]2(C)[C@@H]3CC=C4[C@@H](CC(=O)[C@@H](O)C4(C)C)[C@]3(C)C(=O)C[C@]12C | 8.7 | 0.06 | 40 | 13.8 | 80.3 | 137 | 74 | 6 |  |
| CC(=O)OC(C)(C)/C=C/C(=O)[C@](C)(O)[C@H]1[C@H](O)C[C@@]2(C)[C@@H]3CC=C4[C@@H](C=C(O)C(=O)C4(C)C)[C@]3(C)C(=O)C[C@]12C [CUCURBITACIN E] |  | 0.04 | 40 | 3.2 | 15.2 |  | 74 |  | IC50 (HeLa): 0.1 µM |
| CC(=O)OC(C)(C)/C=C/C(=O)[C@](C)(O)[C@H]1[C@H](O)C[C@@]2(C)[C@@H]3CC=C4[C@H](C[C@H](O)C(=O)C4(C)C)[C@]3(C)C(=O)C[C@]12C [CUCURBITACIN B] | 4.42 | 0.02 | 40 | 10.5 | 27.7 | 205 |  | 3 | Ratio IC50 (HepG2 [13]): 37; IC50 (HeLa): 0.8 µM |

From ChEMBL document CHEMBL1764963, “In vitro and QSAR studies of cucurbitacins on HepG2 and HSC-T6 liver cell lines” (Bioorg Med Chem, 2011)
